Results from ChEMBL document CHEMBL1782035, “Synthesis and SAR of piperazine amides as novel c-jun N-terminal kinase (JNK) inhibitors” (Bioorg Med Chem Lett, 2009).
pIC50: −log10 of the molar value. Active and inactive are the calls of the source. The rule behind the calls is not given here.

Key:
[1] = target: Mitogen-activated protein kinase 8 (Homo sapiens, UniProt P45983); assay: Inhibition of JNK1 using biotinylated ATF2 and ATP substrates by HTRF assay
How it was run: (§1)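 HTRF kinase assay with final JNK1 at 0.1 nM or JNK3 at 0.3 nM, biotinylated ATF-2 at 0.4 nM and ATP at 1 μM. Phospho-Thr71-ATF-2 product was detected with a Europium-cryptate anti-phospho-Thr71-ATF-2 antibody and a streptavidin-allophycocyanin-XL acceptor. 10-point dose-response curves were run in duplicate, and IC50 was obtained from a four-parameter logistic fit.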

[2] = Inhibition of p38
[3] = target: Mitogen-activated protein kinase 10 (Homo sapiens, UniProt P53779); assay: Inhibition of JNK3 using biotinylated ATF2 and ATP substrates by HTRF assay; how it was run: as §1
Sequence of Mitogen-activated protein kinase 10 (P53779 whole entry): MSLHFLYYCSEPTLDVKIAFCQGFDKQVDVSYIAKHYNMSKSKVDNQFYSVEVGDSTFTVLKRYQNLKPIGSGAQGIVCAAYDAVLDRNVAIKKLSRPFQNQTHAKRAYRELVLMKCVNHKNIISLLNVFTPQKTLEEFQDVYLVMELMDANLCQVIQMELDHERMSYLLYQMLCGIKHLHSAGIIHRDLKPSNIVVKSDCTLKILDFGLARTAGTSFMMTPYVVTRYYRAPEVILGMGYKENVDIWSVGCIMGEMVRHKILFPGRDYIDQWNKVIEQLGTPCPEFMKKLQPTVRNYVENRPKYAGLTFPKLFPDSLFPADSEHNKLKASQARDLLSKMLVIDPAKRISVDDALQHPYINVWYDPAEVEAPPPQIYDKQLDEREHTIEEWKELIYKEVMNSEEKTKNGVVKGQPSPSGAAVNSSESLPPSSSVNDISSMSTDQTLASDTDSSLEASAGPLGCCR

[4] = Inhibition of JNK-mediated c-jun phosphorylation in rat INS-1 cells by ELISA incubated for 3 hrs at 37 degC; format: cell-based; details: INS1, 3 h
How it was run: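 INS-1 β-pancreatic cells seeded at 3.5 × 10^4 cells/well in RPMI 1640 with 10% FBS, cultured overnight at 37 °C, 5% CO2. Cells exposed 3 h to 4 mM streptozoicin plus inhibitor (DMSO) in a 10-point dilution spanning four logs, then lysed. Phospho-c-jun captured overnight at 4 °C by sandwich ELISA, TMB read at 450 nm; EC50 from four-parameter logistic.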

Sequence of Mitogen-activated protein kinase 8 (P45983 whole entry): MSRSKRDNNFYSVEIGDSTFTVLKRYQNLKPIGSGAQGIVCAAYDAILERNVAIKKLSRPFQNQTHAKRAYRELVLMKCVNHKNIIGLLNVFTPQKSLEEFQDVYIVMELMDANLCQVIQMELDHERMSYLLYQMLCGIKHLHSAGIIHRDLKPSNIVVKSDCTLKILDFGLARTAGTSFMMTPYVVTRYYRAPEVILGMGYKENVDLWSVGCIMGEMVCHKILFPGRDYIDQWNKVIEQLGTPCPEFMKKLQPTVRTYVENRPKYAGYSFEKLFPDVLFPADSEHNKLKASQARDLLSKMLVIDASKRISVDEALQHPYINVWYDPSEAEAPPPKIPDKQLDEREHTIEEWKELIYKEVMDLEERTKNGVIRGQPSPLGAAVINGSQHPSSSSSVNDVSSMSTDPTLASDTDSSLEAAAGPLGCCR

pIC50 [1]	inhibition [2]	pIC50 [3]	pIC50 [2]	pIC50 [4]	SMILES
6.05	inactive	5.85	–	–	O=C(Nc1cccc(Cl)c1N1CCN(CCc2ccccc2)CC1)c1ccc(Br)o1
< 4.70	–	< 4.70	–	–	Cc1cccc(NC(=O)c2ccc(Nc3ccccc3)o2)c1N1CCC2(CC1)OCCO2
6.59	–	6.46	–	–	Cc1cccc(NC(=O)c2ccc(C(F)F)o2)c1N1CCC2(CC1)OCCO2
6.31	–	–	< 4.70	–	CCN1CCN(c2c(Cl)cccc2NC(=O)c2ccc(Br)o2)CC1
6.48	–	6.28	–	–	Cc1ccc(C(=O)Nc2cccc(C)c2N2CCC3(CC2)OCCO3)o1
< 4.70	–	< 4.70	–	–	C=CCN1CCN(c2c(Cl)cccc2NC(=O)c2ncccn2)CC1
5.85	–	6.00	–	–	CCc1ccc(C(=O)Nc2cccc(C)c2N2CCC3(CC2)OCCO3)o1
< 4.70	–	< 4.70	–	–	C=CCN1CCN(c2c(Cl)cccc2NC(=O)c2ccc(C#N)cn2)CC1
–	–	5.70	–	–	C=CCN1CCN(c2c(Cl)cccc2NC(=O)c2cccc(Br)n2)CC1
5.74	–	5.70	–	–	C=CCN1CCN(c2c(Cl)cccc2NC(=O)c2cccc(C)n2)CC1
5.92	inactive	6.00	–	–	O=C(Nc1cccc(Cl)c1N1CCN(c2ccccn2)CC1)c1ccc(Br)o1
6.85	inactive	–	–	–	C#CCN1CCN(c2c(Cl)cccc2NC(=O)c2ccc(Br)o2)CC1
6.06	inactive	5.96	–	–	O=C(Nc1cccc(Cl)c1N1CCN(Cc2ccccc2)CC1)c1ccc(Br)o1
6.96	inactive	6.54	–	–	C#CCN1CCN(c2c(F)cccc2NC(=O)c2ccc(Br)o2)CC1
5.20	inactive	< 4.70	–	–	CC(C)(C)OC(=O)N1CCN(c2c(Cl)cccc2NC(=O)c2ccc(Br)o2)CC1
< 4.70	inactive	< 4.70	–	–	C=CCN1CCN(c2c(NC(=O)c3ccc(Br)o3)cccc2-c2ccccc2)CC1
< 4.70	inactive	< 4.70	–	–	O=C(Nc1cccc(Cl)c1N1CCN(C(=O)C(F)(F)F)CC1)c1ccc(Br)o1
7.40	–	7.10	–	–	Cc1cccc(NC(=O)c2ccc(Cl)o2)c1N1CCC2(CC1)OCCO2
–	–	5.30	–	–	C=CCN1CCN(c2c(Cl)cccc2NC(=O)c2ccno2)CC1
6.40	inactive	6.27	–	5.48	C=C(C)CN1CCN(c2c(Cl)cccc2NC(=O)c2ccc(Br)o2)CC1
–	–	5.24	–	–	C=CCN1CCN(c2c(Cl)cccc2NC(=O)c2csc(C)n2)CC1
7.05	–	7.22	–	–	Cc1cccc(NC(=O)c2ccc(Br)o2)c1N1CCC2(CC1)OCCO2

pIC50 [1]	inhibition [2]	pIC50 [3]	pIC50 [2]	pIC50 [4]	SMILES
5.15	–	5.19	–	–	C=CCN1CCN(c2c(Cl)cccc2NC(=O)c2cccc(Br)c2)CC1
6.74	inactive	6.70	–	–	C=CCN1CCN(c2c(C)cccc2NC(=O)c2ccc(Br)o2)CC1
< 4.70	inactive	< 4.70	–	–	C=CCN1CCN(c2c(Br)cccc2NC(=O)c2ccc(Br)o2)CC1
5.24	–	4.96	–	–	CC(=O)Nc1ccc(C(=O)Nc2cccc(C)c2N2CCC3(CC2)OCCO3)o1
5.82	inactive	5.66	–	–	CC(C)N1CCN(c2c(Cl)cccc2NC(=O)c2ccc(Br)o2)CC1
6.64	–	6.68	–	–	Cc1cccc(NC(=O)c2ccc(C#N)o2)c1N1CCC2(CC1)OCCO2
6.35	–	6.21	–	–	COc1ccc(C(=O)Nc2cccc(C)c2N2CCC3(CC2)OCCO3)o1
6.20	inactive	6.05	–	–	CCCN1CCN(c2c(Cl)cccc2NC(=O)c2ccc(Br)o2)CC1
6.48	–	6.51	–	–	C=CCN1CCN(c2c(Cl)cccc2NC(=O)c2cnc(Br)s2)CC1
6.57	inactive	6.60	–	–	O=C(Nc1cccc(Cl)c1N1CCN(Cc2ccco2)CC1)c1ccc(Br)o1
6.68	–	6.39	–	–	Cc1cccc(NC(=O)c2ccc(F)o2)c1N1CCC2(CC1)OCCO2
6.44	inactive	5.92	–	–	CN1CCN(c2c(Cl)cccc2NC(=O)c2ccc(Br)o2)CC1
5.49	–	5.32	–	–	Cc1cccc(NC(=O)c2ccc(Cc3ccccc3)o2)c1N1CCC2(CC1)OCCO2
< 4.70	inactive	< 4.70	–	–	C=CCN1CCN(c2c(NC(=O)c3ccc(Br)o3)cccc2Nc2ccccc2)CC1
5.74	–	5.74	–	–	C=CCN1CCN(c2c(Cl)cccc2NC(=O)c2nc(Br)cs2)CC1
6.22	inactive	6.09	–	–	CC(=O)N1CCN(c2c(Cl)cccc2NC(=O)c2ccc(Br)o2)CC1
5.35	–	5.05	–	–	C=CCN1CCN(c2c(Cl)cccc2NC(=O)c2ccc[nH]2)CC1
6.62	inactive	6.48	–	–	C=CCN1CCN(c2c(Cl)cccc2NC(=O)c2ccc(Br)o2)CC1
6.96	–	6.96	–	–	CC#Cc1ccc(C(=O)Nc2cccc(C)c2N2CCC3(CC2)OCCO3)o1
6.74	inactive	6.02	–	–	O=C(Nc1cccc(Cl)c1N1CCN(C2CC2)CC1)c1ccc(Br)o1
–	–	5.64	–	–	C=CCN1CCN(c2c(Cl)cccc2NC(=O)c2cscn2)CC1
< 4.70	inactive	< 4.70	–	–	C=CCN1CCN(c2c(NC(=O)c3ccc(Br)o3)cccc2C(F)(F)F)CC1

SMILES	pIC50 [1]	inhibition [2]	pIC50 [3]	pIC50 [2]	pIC50 [4]
O=C(Nc1cccc(Cl)c1N1CCNCC1)c1ccc(Br)o1	5.39	inactive	5.00	–	–
